The structures appear in SMILES notation.

The values below come from ChEMBL document CHEMBL1144526, “Isoindolo[2,1-c]benzo[1,2,4]triazines: a new ring system with antiproliferative activity” (2007).

In the first assay the test system is MCF7. The experiment in a line: Antiproliferative activity against human MCF7 cells at 100 uM after 48 hrs. The format is functional.
Conditions: not given
Take `N#Cc1c2ccccc2c2nnc3cc(Cl)c(Cl)cc3n12`: the Activity was determined as 80%.
Same read-out and setting: then `N#Cc1c2ccccc2c2nnc3cc(Cl)ccc3n12`, with 109%; and `Cc1cc2nnc3c4ccccc4c(C#N)n3c2cc1C`, with 76%.
`Cc1cccc2nnc3c4ccccc4c(C#N)n3c12` had an Activity of 69%.
In turn, `N#Cc1c2ccccc2c2nnc3ccc(C(F)(F)F)cc3n12` showed an Activity of 83%.
Regarding `COc1ccc2c(c1)nnc1c3ccccc3c(C#N)n21`, the Activity was 63%.
The same measure, in the same setting: for `Cc1cccc2c1nnc1c3ccccc3c(C#N)n21` the value was 72%.
Same read-out and setting: for `N#Cc1c2ccccc2c2nnc3cc(C(F)(F)F)ccc3n12` the value was 65%.
Same read-out and setting: for `N#Cc1c2ccccc2c2nnc3ccc(Cl)cc3n12` the value was 51%; for `N#Cc1c2ccccc2c2nnc3ccccc3n12`, 26%.

The subject of the next assay is NCI-H460. The experiment in a line: Antiproliferative activity against human NCI-H460 cells at 100 uM after 48 hrs. The format is functional.
Conditions: not given
The compound `N#Cc1c2ccccc2c2nnc3cc(Cl)c(Cl)cc3n12` gave an Activity of 17%.
In turn, `N#Cc1c2ccccc2c2nnc3cc(Cl)ccc3n12` registered an Activity of 109%.
For the compound `Cc1cc2nnc3c4ccccc4c(C#N)n3c2cc1C`, the Activity is reported as 48%.
As to `Cc1cccc2nnc3c4ccccc4c(C#N)n3c12`, the Activity was 50%.
Still for that read-out and setting: for `N#Cc1c2ccccc2c2nnc3ccc(C(F)(F)F)cc3n12` the value was 8%; for `COc1ccc2c(c1)nnc1c3ccccc3c(C#N)n21`, 86%; for `Cc1cccc2c1nnc1c3ccccc3c(C#N)n21`, 118%.
For the compound `N#Cc1c2ccccc2c2nnc3cc(C(F)(F)F)ccc3n12`, the Activity was found to be 6%.
Still for that read-out and setting: for `N#Cc1c2ccccc2c2nnc3ccc(Cl)cc3n12` the value was 61%.
On the same count and under the same terms, then `N#Cc1c2ccccc2c2nnc3ccccc3n12`, with 21%.

A further assay has as its system SF-268. The experiment in a line: Antiproliferative activity against human SF268 cells at 100 uM after 48 hrs. The format is functional.
Conditions: not given
In turn, `N#Cc1c2ccccc2c2nnc3cc(Cl)c(Cl)cc3n12` yielded an Activity of 68%.
Take `N#Cc1c2ccccc2c2nnc3cc(Cl)ccc3n12`: the Activity amounted to 114%.
As for `Cc1cc2nnc3c4ccccc4c(C#N)n3c2cc1C`, the Activity is recorded as 76%.
Same read-out and setting: for `Cc1cccc2nnc3c4ccccc4c(C#N)n3c12` the value was 88%; for `N#Cc1c2ccccc2c2nnc3ccc(C(F)(F)F)cc3n12`, 96%.
`COc1ccc2c(c1)nnc1c3ccccc3c(C#N)n21`: the Activity was found to be 104%.
Still for that read-out and setting: for `Cc1cccc2c1nnc1c3ccccc3c(C#N)n21` the value was 105%; for `N#Cc1c2ccccc2c2nnc3cc(C(F)(F)F)ccc3n12`, 82%.
In the case of `N#Cc1c2ccccc2c2nnc3ccc(Cl)cc3n12`, the Activity came to 86%.
`N#Cc1c2ccccc2c2nnc3ccccc3n12` gave an Activity of 95%.

For a further assay, the system named is MOLT-4. The experiment in a line: Growth inhibition of human MOLT4 cells. The format is functional.
Conditions: not given
The essentials: (§1)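 NCI full human tumour cell panel covering leukemia, melanoma, lung, colon, renal, ovarian, breast, prostate and CNS subpanels. Five concentrations at 10-fold dilution were used: 10^-4, 10^-5, 10^-6, 10^-7 and 10^-8 M. GI50, the concentration giving 50% inhibition of net cell growth, was determined for each cell line.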
As a reminder, the GI50 is the concentration giving 50% growth inhibition. A higher GI50 goes with lower sensitivity of the cells. `N#Cc1c2ccccc2c2nnc3ccc(C(F)(F)F)cc3n12` showed a GI50 of 10.5 µM.

Another assay has as its system SR. The experiment in a line: Growth inhibition of human SR cells. The format is functional.
Conditions: not given
The method in brief:
as §1
Compound `N#Cc1c2ccccc2c2nnc3ccc(C(F)(F)F)cc3n12` showed a GI50 of 0.214 µM.

The subject of the next assay is EKVX. The experiment in a line: Growth inhibition of human EKVX cells. The format is functional.
Conditions: not given
The essentials:
as §1
With `N#Cc1c2ccccc2c2nnc3ccc(C(F)(F)F)cc3n12`, the 50% growth inhibitory concentration (GI50) is at most 0.01 µM.
The compound `N#Cc1c2ccccc2c2nnc3ccccc3n12` showed a GI50 of 12.6 µM.

A further assay concerns NCI-H522. The experiment in a line: Growth inhibition of human NCI-522 cells. The format is functional.
Conditions: not given
The method in brief: as §1
The compound `N#Cc1c2ccccc2c2nnc3ccc(C(F)(F)F)cc3n12` had a GI50 of 17 µM.

In the next assay the test system is A549. The experiment in a line: Growth inhibition of human A549 cells. The format is functional.
Conditions: not given
The method in brief: as §1
Consider `N#Cc1c2ccccc2c2nnc3ccccc3n12`, for which the concentration for 50% growth inhibition (GI50) was 13.5 µM.

Another assay deals with COLO 205. The experiment in a line: Growth inhibition of human COLO205 cells. The format is functional.
Conditions: not given
The essentials: as §1
In the case of `N#Cc1c2ccccc2c2nnc3ccccc3n12`, it took 9.33 µM to inhibit growth by half (GI50).

For another assay, the system named is LOX IMVI. The experiment in a line: Growth inhibition of human LOX IMVI cells.
Conditions: not given
The format is functional. The method in brief: as §1
With `N#Cc1c2ccccc2c2nnc3ccccc3n12`, halving of growth (GI50) required 6.46 µM.

In another assay the test system is M14. The experiment in a line: Growth inhibition of human M14 cells. The format is functional.
Conditions: not given
The essentials: as §1
`N#Cc1c2ccccc2c2nnc3ccccc3n12` had a GI50 of 14.8 µM.

The subject of a further assay is OVCAR-8. The experiment in a line: Growth inhibition of human OVCAR8 cells. The format is functional.
Conditions: not given
The method in brief: as §1
The compound `N#Cc1c2ccccc2c2nnc3ccccc3n12` had a GI50 of 11.2 µM.

Another assay has as its system MCF7. The experiment in a line: Growth inhibition of human MCF7 cells. The format is functional.
Conditions: not given
The method in brief: as §1
For the compound `N#Cc1c2ccccc2c2nnc3cc(C(F)(F)F)ccc3n12`, the GI50 is 10.7 µM.
As to `N#Cc1c2ccccc2c2nnc3ccccc3n12`, the GI50 is 14.1 µM.

Another assay relates to BT-549. The experiment in a line: Growth inhibition of human BT549 cells. The format is functional.
Conditions: not given
The essentials:
as §1
`N#Cc1c2ccccc2c2nnc3ccccc3n12` gave a GI50 of 12 µM.

System in the next assay: not listed separately
The experiment in a line: Growth inhibition of human NCI-50 cells. The format is functional. Conditions: NCI full human tumour cell panel. The method in brief:
as §1
`N#Cc1c2ccccc2c2nnc3cc(Cl)c(Cl)cc3n12` gave a GI50 of 49 µM.
On to `N#Cc1c2ccccc2c2nnc3ccc(C(F)(F)F)cc3n12`, for which growth was halved (GI50) at 34.7 µM.
The compound `N#Cc1c2ccccc2c2nnc3cc(C(F)(F)F)ccc3n12` showed a GI50 of 53.7 µM.
Still for that read-out and setting: then `N#Cc1c2ccccc2c2nnc3ccccc3n12`, with 33.9 µM.
